bCat nuc transl: modulators of beta-catenin nuclear translocation | HeLa beta-catenin nuclear translocation, immunofluorescence imaging | nuclear translocation activity, % at 5 µM | actives 0.3% (n = 190,000) | AID 1665;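 active = nuclear translocation activity above 50% at 5 µM, with a well cell count of 50 or more; inconclusive = wells under 50 cells across six images, flagged as toxic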;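 also: per-cell ratio of nuclear to cytoplasmic median beta-catenin stain intensity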
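Test system: human HeLa cells, native beta-catenin. Compound dosing: 5 µM primary single dose, 0.1% DMSO, 0.02–20 µM confirmation series. Incubation: compound exposure 24 h at 37°C. Detection: beta-catenin immunostaining with DAPI counterstain, 20x imaging, 6 fields/well. Read-out basis: Nuclear/cytoplasmic beta-catenin signal ratio, % activation.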
HSV replic up: HSV replication enhancement | HSV replication augmentation in cells, fold increase | maximum fold increase | actives 0.005% (n = 220,000) | AID 1956; in the data active = maximum fold increase above about 1.5; inconclusive = no clear call, values can overlap the other calls; tested in PC3 cells
Ins promoter up: MIN6 insulin promoter up-regulation; MIN6 insulin promoter-GFP reporter, high-content imaging; hits give high values; z-score at 5 µM; actives 0.3% (n = 190,000); AID 1625;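 active = z-score above 3 at 5 µM with at least 500 cells counted in the well; inconclusive = wells under 500 cells, flagged as cytotoxic or low count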
Autophagy HCS: autophagy modulation, high-content screen; actives 0.98% (n = 190,000); AID 463193; calls only at 10 µM (by protocol); MEF GFP-LC3 puncta imaging; test concentration mostly 10 µM;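 active = percentage of spot-positive cells more than 3 SD above its plate mean, without a fluorescence outlier flag or 80% toxicity; inconclusive = no clear call, values can overlap the other calls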
MT stabilizer: stabilizes microtubules in HeLa cells. HeLa tubulin immunostaining HCS, 24 h; share of cells brighter than vehicle mean+2SD. % tubulin-high responders, % at 10 µM. actives 0.83% (n = 200,000). AID 2205;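 active = plate Z-score above 3 for both tubulin-high and condensed-nucleus cell shares, with cell loss under 80%, at 10 µM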;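 also: anti alpha tubulin signal scored within the nucleus-defined area of each cell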
Furin inhibitor: blocks human furin protease activity | inhibition, % at 20 µM or 30 µM | P09958 | purified furin, fluorogenic substrate cleavage | actives 0.061% (n = 220,000); in the data active = inhibition above about 25%
Target sequence (P09958 108-714 limits assumed): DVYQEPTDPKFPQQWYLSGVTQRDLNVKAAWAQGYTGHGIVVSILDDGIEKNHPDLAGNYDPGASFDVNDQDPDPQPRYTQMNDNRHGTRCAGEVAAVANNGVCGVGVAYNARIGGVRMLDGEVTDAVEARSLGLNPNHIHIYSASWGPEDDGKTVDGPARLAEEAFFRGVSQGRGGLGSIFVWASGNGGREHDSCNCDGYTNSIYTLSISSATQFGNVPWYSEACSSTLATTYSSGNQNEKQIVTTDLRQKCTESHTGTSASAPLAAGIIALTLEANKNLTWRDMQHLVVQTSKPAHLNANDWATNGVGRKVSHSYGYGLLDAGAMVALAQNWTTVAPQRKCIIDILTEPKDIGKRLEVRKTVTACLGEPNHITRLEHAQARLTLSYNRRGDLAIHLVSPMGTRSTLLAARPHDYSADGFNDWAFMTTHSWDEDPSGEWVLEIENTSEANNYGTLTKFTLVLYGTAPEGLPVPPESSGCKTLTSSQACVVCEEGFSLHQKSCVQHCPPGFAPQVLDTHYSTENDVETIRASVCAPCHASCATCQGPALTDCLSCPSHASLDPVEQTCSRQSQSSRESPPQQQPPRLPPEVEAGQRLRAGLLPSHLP
A number is an active result; – = inactive; ? = inconclusive; · = no result given; + = active, no number. In the library only some 1.9% were active in any assay of this set; here they are far more common.

SMILES	bCat nuc transl	HSV replic up	Ins promoter up	Autophagy HCS	MT stabilizer	Furin inhibitor
Cc1c(C(=O)C(=O)N2CC=C(c3ccccc3)CC2)c2ccccc2n1C	61.5	?	–	–	–	–
CCn1c2ccccc2c2cc(NC(=O)c3cccc(OC)c3)ccc21	–	–	–	–	31	–
Cc1nn(C(=O)CCCn2cc([N+](=O)[O-])cn2)c(C)c1Cl	–	–	–	–	–	–
Cc1cccc(-n2c(N)c(-c3nc4ccccc4n3C)c3nc4ccccc4nc32)c1	–	–	–	+	–	–
Cc1c(NC(=O)c2cc(C3CC3)on2)c(=O)n(-c2ccccc2)n1C	·	–	–	+	–	–
COc1ccccc1NC(=O)c1nc[nH]c1C(=O)Nc1ccccc1OC	–	–	–	–	31.4	–
CCOc1cc(-n2cnnn2)c(OCC)cc1NC(=O)c1cc2ccc(N(CC)CC)cc2oc1=O	·	·	·	+	–	–
Cc1ccc2c(c1)nnn2C1CCN(S(=O)(=O)c2ccc(C(=O)N(C)C)cc2)CC1	–	–	·	–	–	–
Nc1ncnc(N2CCc3ccccc32)c1[N+](=O)[O-]	–	–	–	–	–	–
N=c1sccn1CC(=O)Nc1ccc(S(N)(=O)=O)cc1	–	–	–	·	·	–
Cc1ccnc(SCc2cc(=O)c(OC(=O)c3ccc(Cl)c([N+](=O)[O-])c3)co2)n1	–	–	–	–	–	25
COc1ccccc1Cn1cccc1C=O	–	–	–	+	–	–
COCCNC(=O)c1cc(-c2ccccc2OC)on1	–	–	–	·	31	–
O=C(C1=C[C@H](c2csc3ccccc23)C[C@H](OCc2ccc(CO)cc2)O1)N1CCCCCCC1	·	–	·	·	·	·
CCOc1ccc(-n2c(COc3ccc(C)cc3)nnc2SCC(N)=O)cc1	–	–	·	–	–	–
CCOC(=O)NC(=O)CSc1nc(C)cc(C(F)(F)F)c1C#N	–	–	–	–	–	–
Cc1cccc(N=c2c([N+](=O)[O-])nn(-c3ccc(Cl)cc3)n2O)c1	–	–	–	–	–	–
Cn1c(=O)cc(NCCc2ccccc2)[nH]c1=O	·	–	–	–	26	–
CCN(CC)c1ccc(/C=C(/C#N)c2nc3ccc(C)cc3[nH]2)c(OC(C)C)c1	–	·	·	+	–	–
O=C(c1ccco1)N1CCN(C2CC(=O)N(c3ccc4c(c3)OCO4)C2=O)CC1 (centres undefined)	·	–	–	–	–	31.5
CCOc1ccc(NC(=O)c2ccco2)c([N+](=O)[O-])c1	–	–	–	–	12	–
Cc1cccc(C2C3=C(Nc4[nH]n(-c5ccccc5)c(=O)c42)c2ccccc2C3=O)c1 (centres undefined)	–	–	–	+	–	–
C#C[C@]1(O)CC[C@H]2[C@@H]3CCc4cc(OC5CCCC5)ccc4[C@H]3CC[C@@]21C	–	–	–	·	·	·
CCOc1ccc(S(=O)(=O)Nc2ccc3c(c2)c2c(n3S(=O)(=O)c3ccc(OCC)cc3)CCCC2=O)cc1	–	–	–	–	–	–
COc1ccc(/C=N/OCC(=O)N2CCCC2)c(OC)c1	–	–	–	–	–	–
SMILES	bCat nuc transl	HSV replic up	Ins promoter up	Autophagy HCS	MT stabilizer	Furin inhibitor
CN(C)c1cc(-c2ccccc2)nc(N)n1	·	–	–	–	13	–
CCOc1cc(N(CC)CC)ccc1/C=C(/C#N)c1nc2ccccc2[nH]1	–	·	·	+	–	–
CCOc1ccccc1NC(=O)c1cccc(NC(=O)c2ccco2)c1	72	–	–	+	41	–
CCOC(=O)C(C)NC(=O)Cn1ncc2c(=O)oc3ccc(C)cc3c21 (centres undefined)	–	–	–	·	·	–
O=C(NNc1cccc(Cl)n1)c1ccccc1CC[N+](=O)[O-]	–	–	–	–	–	–
NC(N)=N/N=C/c1ccc(Br)cc1	113	–	–	–	24	–
COc1ccccc1-c1cc(C(=O)NCc2cccs2)no1	–	–	–	–	–	–
N=c1n(CCN2CCCCC2)c2ccccc2n1CC(O)c1ccc(Cl)c(Cl)c1 (centres undefined)	–	–	–	+	–	–
Cc1ccc(C(=O)N/C(=C\c2cccs2)C(=O)NC2CCCCC2)cc1	–	–	–	–	–	–
Cc1ccc2c(c1C)NC(=O)C21N2CCCC2C(C(=O)c2ccc3ccccc3c2)C12C(=O)Nc1ccccc12 (centres undefined)	–	–	–	·	·	–
CCOC(=O)c1ccc(Oc2nc(N(C)C)nc(N3CCOCC3)n2)cc1	–	–	–	–	–	–
CCCCN(C)S(=O)(=O)c1ccc(C(=O)N(CCN(C)C)c2nc3ccc(C)cc3s2)cc1	–	–	–	–	–	–
O=c1c2c(nc3nc(NCc4ccccc4Cl)[nH]n13)CCC2	–	–	–	–	–	–
COc1ccc(C(C[N+](=O)[O-])c2c(-c3ccccc3)cc3ccccn23)cc1 (centres undefined)	–	·	·	–	29	–
Cc1ccc2nc(/C(C#N)=C/c3ccc(-c4cccc([N+](=O)[O-])c4)o3)[nH]c2c1	–	?	–	+	–	–
COc1ccc(CCn2c(N)c(C(=O)NCc3ccco3)c3nc4ccccc4nc32)cc1	–	–	–	–	15.2	–
CCn1c2ccccc2c2cc(NC(=O)c3cccc(OC)c3OC)ccc21	–	–	–	–	–	–
O=C(/C=C/c1ccc([N+](=O)[O-])cc1)Nc1ncc([N+](=O)[O-])s1	–	–	–	–	–	–
Brc1ccc(CSc2nnc(-c3ccccn3)n2Cc2ccco2)cc1	100.1	–	–	–	–	–
CCOC(=O)C(C)Sc1nc(-c2cccs2)ccc1C#N (centres undefined)	–	–	–	–	44	–
CCOC(=O)c1ccc(NC(=O)CSC(=S)N2CCOCC2)cc1	–	–	–	+	–	–
COc1cc(-c2ccc3oc(-c4ccsc4)c(C#CC4(O)CCCCC4)c3c2)cc(OC)c1OC	·	–	·	·	·	·
CC(C)(C)Nc1nc2ccc([N+](=O)[O-])cc2o1	–	–	–	·	·	–
Cc1ccc(C(=O)Nc2c(C)n(C)n(-c3ccccc3)c2=O)cc1S(=O)(=O)N1CCOCC1	–	–	–	–	–	–
C=CCc1ccccc1OCCOc1ccc([N+](=O)[O-])cc1/C=N/NC(N)=O	–	–	–	–	–	–
CC(CSc1nnnn1-c1ccccc1)Cn1c(N2CCCC2)nc2c1c(=O)[nH]c(=O)n2C (centres undefined)	–	–	–	+	–	–
CCc1nnc(NC(=O)CSc2nnc(-c3ccccc3OC)n2-c2ccc(C)cc2)s1	–	–	–	–	–	–
CCCNCC1C(Oc2ccc(Cl)cc2Cl)C(=O)N1c1cccc(C)c1C (centres undefined)	–	–	–	+	–	–

Screening results (PubChem BioAssay)
